Source: PubChem BioAssay (several laboratories)
Jurkat NFkB inh – inhibitors of the PMA/ionomycin-induced NF-kB reporter in Jurkat cells; PMA/ionomycin-induced NF-kB luciferase reporter, luminescence; inhibition, % at 4 µM; 330,000 compounds, 0.53% hits; AID 435003; in the data active = inhibition above about 50%
CHOP inh – inhibitors of CHOP induction in ER stress response. 220,000 compounds, 3.8% hits. inhibition, % at 10 µM. CHO-K1 CHOP-promoter luciferase, tunicamycin-induced, 15-18 h;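 active = compounds that reduced the stress-induced luciferase reporter signal by more than about 70% of percent inhibition, limit read from the data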;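 also: 0% = tunicamycin plus vehicle and 100% = wells without tunicamycin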
CHOP UPR activ – activators of apoptotic arm of unfolded protein response (CHOP) | CHO-CHOP luciferase reporter, UPR activation, luminescence; percent of tunicamycin response over DMSO baseline | activation, % at 10 µM | AID 449763 | 330,000 compounds, 0.34% hits;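 active = at 10 µM dose, activation of 40% or more, normalized to positive control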;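 also: 100% = tunicamycin at 10 µg/mL and 0% = DMSO alone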
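Assay system: CHO-CHOP cells, stable luciferase reporter of PERK-eIF2a-CHOP signalling / Buffer or medium: F12 plus 10% serum / Compound dosing: one dose, 10 µM in 0.5% DMSO / Times: 6 h compound treatment, 37 °C / Technique: luciferase luminescence / Read-out: % reporter activation, DMSO baseline versus tunicamycin full activation / Benchmarks: tunicamycin and DMSO controls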
UPR XBP1 act – adaptive UPR (XBP1) activation | CHO-XBP1 luciferase reporter, IRE1-XBP1 UPR activation, luminescence; percent of tunicamycin response, DMSO as zero | activation, % at 20 µM | 330,000 compounds, 0.33% hits | AID 463104;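 active = versus positive control, 20 µM dose yields 30% or more activation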;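 also: 100% = tunicamycin at 10 µg/mL and 0% = DMSO only wells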
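Signal: luciferase luminescence; Assay system: CHO-XBP1 luciferase reporter cells; Amount: one thousand reporter cells per well; Dosing: 20 µM single concentration, DMSO 1%; Benchmarks: high control tunicamycin 10 µg/mL final, low control DMSO vehicle only; Schedule: 6 h compound exposure at 37 °C, 5% CO2; Evaluation: percent activation relative to tunicamycin reference.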
697 NFkB inh – lowers PMA/ionomycin-induced NF-kB signal in 697 B cells; 697 B-cell NF-kB luciferase reporter, 16 h; inhibition, % at 4 µM; 330,000 compounds, 0.33% hits; AID 435022; in the data active = inhibition above about 35%
* = called active by the depositor; ! = not active in a repeat. The sample as a whole holds a higher share of hits than the screen did.

How did CC(C)(C)c1ccc(OCC(=O)NNC(=S)NC(=O)c2ccco2)c(Br)c1 do in these assays?
Jurkat NFkB inh: 2; CHOP UPR activ: -1; UPR XBP1 act: -1; 697 NFkB inh: -11

Results for COc1ccc2cc(C(C)C(=O)Nc3cccc(S(=O)(=O)N(C)C)c3)ccc2c1 (stereo not given) ?
Jurkat NFkB inh: 12; CHOP UPR activ: -2; UPR XBP1 act: -3; 697 NFkB inh: -3

What do the screens show for `O=C(O)C(Cc1ccccc1)N1C(=O)c2cccc3cccc(c23)C1=O` (stereo not given)?
Jurkat NFkB inh: -7; CHOP inh: 16; CHOP UPR activ: 1; UPR XBP1 act: 1; 697 NFkB inh: 10

How did CC1Cc2ccccc2N1C(=O)Cc1cccs1 (stereo not given) do in these assays?
Jurkat NFkB inh: -15; CHOP inh: 71*; CHOP UPR activ: 0; UPR XBP1 act: 1; 697 NFkB inh: -5

How did CC(C)(C)C1CCC2(CC1)CC(=O)c1ccccc1O2 (stereo not given) do in these assays?
Jurkat NFkB inh: 8; CHOP inh: 74*; CHOP UPR activ: 0; UPR XBP1 act: -1; 697 NFkB inh: 0

How did Cc1ccc(C(C)C)c(OCCNC(=S)Nc2cccc3ccccc23)c1 do in these assays?
Jurkat NFkB inh: 4; CHOP inh: 76*; CHOP UPR activ: 0; UPR XBP1 act: 4; 697 NFkB inh: 14

How did O=C(CC1SC(=O)N(Cc2cccc3ccccc23)C1=O)Nc1nccs1 (stereo not given) do in these assays?
Jurkat NFkB inh: -9; CHOP inh: 73*; CHOP UPR activ: 0; UPR XBP1 act: 0; 697 NFkB inh: -48

Results for COc1ccc(S(=O)(=O)N2CCN(C3CCCCCCC3)CC2)cc1 ?
Jurkat NFkB inh: 0; CHOP inh: 74*!; CHOP UPR activ: -2; UPR XBP1 act: -3; 697 NFkB inh: -3

How did CCOC(=O)c1c(C)nc2c(c1-c1ccc(OC)c(OC)c1)C(=O)c1ccccc1-2 do in these assays?
Jurkat NFkB inh: -1; CHOP inh: 85*; CHOP UPR activ: 0; UPR XBP1 act: 4; 697 NFkB inh: -5

Results for O=C1CCCCCCC1Sc1ccccc1[N+](=O)[O-] (stereo not given) ?
Jurkat NFkB inh: -11; CHOP inh: 83*; CHOP UPR activ: -1; UPR XBP1 act: -2; 697 NFkB inh: 8

What do the screens show for `Oc1ccc(Cl)cc1C1=NNC(c2ccc(Cl)cc2)C1` (stereo not given)?
Jurkat NFkB inh: -19; CHOP inh: 78*; CHOP UPR activ: 18; UPR XBP1 act: 7; 697 NFkB inh: -60

How did CN(C)S(=O)(=O)c1cccc(-c2csc(N/N=C/c3ccco3)n2)c1 do in these assays?
Jurkat NFkB inh: -6; CHOP inh: 17; CHOP UPR activ: 4; UPR XBP1 act: 0; 697 NFkB inh: -3

What do the screens show for `CC(C)(C)C1=NN(C(=O)c2ccccc2)C(O)(C(C)(C)C)C1` (stereo not given)?
Jurkat NFkB inh: 4; CHOP inh: 59; CHOP UPR activ: -1; UPR XBP1 act: 2; 697 NFkB inh: 33

How did CC(=O)N(CCN(C(C)=O)c1ccccc1)c1ccccc1 do in these assays?
Jurkat NFkB inh: 6; CHOP inh: -20; CHOP UPR activ: 0; UPR XBP1 act: 0; 697 NFkB inh: -18

Results for Cc1ccc(S(=O)(=O)N(C)CC(=O)Oc2ccc(-c3nnco3)cc2)cc1 ?
Jurkat NFkB inh: -3; CHOP UPR activ: -1; UPR XBP1 act: -4; 697 NFkB inh: 9

What do the screens show for `C=CCn1c(C)cc(C(=O)COC(=O)c2ccc(N)c([N+](=O)[O-])c2)c1C`?
Jurkat NFkB inh: -127; CHOP inh: 17; CHOP UPR activ: 3; UPR XBP1 act: 1; 697 NFkB inh: -194

How did O/N=C(\CN1CCCCC1)c1ccccc1 do in these assays?
Jurkat NFkB inh: -8; CHOP UPR activ: 0; UPR XBP1 act: -1; 697 NFkB inh: -17

Results for CCCCc1ccc(C2C(C#N)=C(N)SC(N)=C2C#N)s1 ?
Jurkat NFkB inh: -8; CHOP inh: 10; CHOP UPR activ: 0; UPR XBP1 act: 2; 697 NFkB inh: -8

What do the screens show for `Cc1ccc(NS(=O)(=O)c2ccc(C(=O)NCc3ccc(S(N)(=O)=O)cc3)cc2)cc1`?
Jurkat NFkB inh: 13; CHOP UPR activ: 0; UPR XBP1 act: 1; 697 NFkB inh: 1

Results for CC(C)NC(=S)N/N=C/c1ccc(C(C)(C)C)cc1 ?
Jurkat NFkB inh: -31; CHOP inh: 91*; CHOP UPR activ: 2; UPR XBP1 act: 1; 697 NFkB inh: -39

Results for Cc1ccc(-c2nc3c(c(=O)c4ccccc4n3C)c(=O)n2-c2ccc(F)cc2)cc1 ?
Jurkat NFkB inh: -2; CHOP inh: 8; CHOP UPR activ: 3; UPR XBP1 act: -4; 697 NFkB inh: 5

What do the screens show for `O=C(COC(=O)c1cccc(Br)c1)NCCC1=CCCCC1`?
Jurkat NFkB inh: -7; CHOP inh: 13; CHOP UPR activ: 0; UPR XBP1 act: 2; 697 NFkB inh: 3

What do the screens show for `COc1cc2c(cc1NC(=S)Nc1cccc(C(F)(F)F)c1)oc1ccccc12`?
Jurkat NFkB inh: -5; CHOP inh: 71*; CHOP UPR activ: 1; UPR XBP1 act: 0; 697 NFkB inh: 5

What do the screens show for `CC(OC(=O)CNS(=O)(=O)c1ccc(C#N)cc1)C(=O)Nc1cccc(C#N)c1` (stereo not given)?
Jurkat NFkB inh: 19; CHOP UPR activ: 0; UPR XBP1 act: 2; 697 NFkB inh: 12

Results for O=C(NC1CCCCC1)C1CC=CCC1C(=O)OCC(Cl)=C(Cl)Cl (stereo not given) ?
Jurkat NFkB inh: -3; CHOP inh: 42; CHOP UPR activ: 0; UPR XBP1 act: 1; 697 NFkB inh: 11

What do the screens show for `O=C(Nc1ccc(Cl)c(Cl)c1)Nc1ccc(Br)cc1F`?
Jurkat NFkB inh: -4; CHOP inh: 101*; CHOP UPR activ: 3; UPR XBP1 act: 5; 697 NFkB inh: -3

What do the screens show for `c1ccc(CC2CCN(Cc3nc(-c4ccccc4)no3)CC2)cc1`?
Jurkat NFkB inh: 0; CHOP inh: 92*; CHOP UPR activ: 0; UPR XBP1 act: -3; 697 NFkB inh: -7

How did O=C(COC(=O)c1ccc([N+](=O)[O-])o1)Nc1ccc(N2CCOCC2)cc1 do in these assays?
Jurkat NFkB inh: 15; CHOP UPR activ: 0; UPR XBP1 act: 3; 697 NFkB inh: 15

How did CC(=O)Nc1ccc2c(c1)nc1n2CCSC1 do in these assays?
Jurkat NFkB inh: 0; CHOP inh: 7; CHOP UPR activ: 1; UPR XBP1 act: 3; 697 NFkB inh: 6

Results for COC(=O)c1ccccc1NC1=C/C(=N\S(=O)(=O)c2ccc(C(=O)O)cc2)c2ccccc2C1=O ?
Jurkat NFkB inh: 19; CHOP UPR activ: 23; UPR XBP1 act: 4; 697 NFkB inh: -1

What do the screens show for `CCN(CC)C(=O)[C@H]1C[C@H](CC(=O)NCC23CC4CC(CC(C4)C2)C3)C(=O)N2CCc3c([nH]c4ccc(Cl)cc34)[C@]12C`?
CHOP UPR activ: 4; UPR XBP1 act: 11; 697 NFkB inh: 22
